Laboratory results as given in BindingDB's records for doi:10.1021/jm9600205 (National Institute of Diabetes, 1996).

Target: Adenosine receptor A2a (Rattus norvegicus, UniProt P30543)
Experiment: Displacement of [3H]-CGS- 21680 binding to Adenosine A2A receptor in rat striatal membranes
Procedure, shortened: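 Adenosine deaminase (3 units/mL) present during preparation, 30 min preincubation at 30 °C and incubation. At least five competitor concentrations over 3 orders of magnitude.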

Adenosine receptor A2a, sequence (P30543 whole entry): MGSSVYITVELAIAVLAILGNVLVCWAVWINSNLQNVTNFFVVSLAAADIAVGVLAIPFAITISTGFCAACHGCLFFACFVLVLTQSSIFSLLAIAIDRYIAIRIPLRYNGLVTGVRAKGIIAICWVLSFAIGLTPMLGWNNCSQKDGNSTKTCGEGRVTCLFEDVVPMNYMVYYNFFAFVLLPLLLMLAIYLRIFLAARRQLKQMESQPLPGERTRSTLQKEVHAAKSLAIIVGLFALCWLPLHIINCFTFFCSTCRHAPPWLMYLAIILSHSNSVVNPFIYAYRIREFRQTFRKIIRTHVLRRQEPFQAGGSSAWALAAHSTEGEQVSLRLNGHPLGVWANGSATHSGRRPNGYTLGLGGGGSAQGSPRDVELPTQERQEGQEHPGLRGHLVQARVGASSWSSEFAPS

Molecule `CCOC(=O)C1=C(C)N=C(C)C(C(=O)OC)C1C` (configuration not stated) [2,4,6-Trimethyl-1,4-dihydro-pyridine-3,5-dicarboxylic acid 3-ethyl ester 5-methyl ester] has a Ki of 46.1 µM.
`CCOC(=O)C1=C(c2ccccc2)N=C(C)C(C(=O)OCC)C1C` (configuration not stated) [2,4-Dimethyl-6-phenyl-1,4-dihydro-pyridine-3,5-dicarboxylic acid diethyl ester] was tested, and the Ki was 35.9 µM.
